In brackets after ≈: the same amount, converted by molar mass.
Assays:
Staphylococcus aureus [1] = experiment: Antibacterial activity against multidrug-resistant Staphylococcus aureus isolate 2490 by broth microdilution assay; type: functional
Procedure, shortened: (§1)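 Broth microdilution MIC per CLSI guidelines against clinical MRSA isolates, for β-lactams and test compound alone and in combination. Compounds were dissolved in DMSO. Growth was read by eye, in duplicate. FIC index = FIC(compound) + FIC(drug); synergy defined as FIC index ≤0.5.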

Staphylococcus aureus [2] = experiment: Antibacterial activity against multidrug-resistant Staphylococcus aureus isolate 3411 by broth microdilution assay; type: functional; procedure, shortened: as §1
Staphylococcus aureus [3] = experiment: Antibacterial activity against multidrug-resistant Staphylococcus aureus isolate 774 by broth microdilution assay; type: functional; procedure, shortened: as §1
Staphylococcus aureus [4] = experiment: Synergistic antibacterial activity against multidrug-resistant Staphylococcus aureus isolate 2516 in presence of amoxicillin by broth microdilution assay; type: functional
Procedure, shortened: (§2)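 Clinical MRSA isolate panel; compound and β-lactam tested alone and in combination by CLSI broth microdilution, compounds dissolved in DMSO, growth inhibition scored by eye, run in duplicate. FIC index = FIC(compound) + FIC(drug), each the MIC in combination divided by the MIC alone; an index ≤ 0.5 was called synergy.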

Staphylococcus aureus [5] = experiment: Synergistic antibacterial activity against multidrug-resistant Staphylococcus aureus isolate 3267 in presence of amoxicillin by broth microdilution assay; type: functional
Procedure, shortened: (§3)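 CLSI broth microdilution on clinical MRSA isolates. MICs were measured for the β-lactam alone, the test agent alone and the two combined. Compounds were dissolved in DMSO, and growth inhibition was scored by eye. FIC index is the sum, over both agents, of MIC in combination divided by MIC alone. An FIC index ≤0.5 was taken as synergy.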

Staphylococcus aureus [6] = experiment: Synergistic antibacterial activity against multidrug-resistant Staphylococcus aureus isolate 757 in presence of amoxicillin by broth microdilution assay; type: functional
Staphylococcus aureus [7] = experiment: Synergistic antibacterial activity against multidrug-resistant Staphylococcus aureus isolate 1402 in presence of amoxicillin by broth microdilution assay; type: functional; procedure, shortened: as §2
Staphylococcus aureus [8] = experiment: Synergistic antibacterial activity against multidrug-resistant Staphylococcus aureus isolate 1717 in presence of amoxicillin by broth microdilution assay; type: functional; procedure, shortened: as §2
Staphylococcus aureus [9] = experiment: Synergistic antibacterial activity against multidrug-resistant Staphylococcus aureus isolate 254 in presence of methicillin by broth microdilution assay; type: functional; procedure, shortened: as §3
Staphylococcus aureus [10] = experiment: Synergistic antibacterial activity against multidrug-resistant Staphylococcus aureus isolate 1749 in presence of methicillin by broth microdilution assay; type: functional; procedure, shortened: as §2
Staphylococcus aureus [11] = experiment: Synergistic antibacterial activity against multidrug-resistant Staphylococcus aureus isolate 1402 in presence of methicillin by broth microdilution assay; type: functional; procedure, shortened: as §2
Staphylococcus aureus [12] = experiment: Synergistic antibacterial activity against multidrug-resistant Staphylococcus aureus isolate 3580 in presence of methicillin by broth microdilution assay; type: functional
Staphylococcus aureus [13] = experiment: Synergistic antibacterial activity against multidrug-resistant Staphylococcus aureus isolate 1449 in presence of methicillin by broth microdilution assay; type: functional; procedure, shortened: as §2
Staphylococcus aureus [14] = experiment: Synergistic antibacterial activity against multidrug-resistant Staphylococcus aureus isolate 231 in presence of cloxacillin by broth microdilution assay; type: functional; procedure, shortened: as §2
Staphylococcus aureus [15] = experiment: Synergistic antibacterial activity against multidrug-resistant Staphylococcus aureus isolate 1749 in presence of cloxacillin by broth microdilution assay; type: functional; procedure, shortened: as §2
Staphylococcus aureus [16] = experiment: Synergistic antibacterial activity against multidrug-resistant Staphylococcus aureus isolate 1402 in presence of cloxacillin by broth microdilution assay; type: functional; procedure, shortened: as §2
Staphylococcus aureus [17] = experiment: Synergistic antibacterial activity against multidrug-resistant Staphylococcus aureus isolate 2728 in presence of cefuroxime by broth microdilution assay; type: functional; procedure, shortened: as §3
Staphylococcus aureus [18] = experiment: Synergistic antibacterial activity against multidrug-resistant Staphylococcus aureus isolate 2224 in presence of cefuroxime by broth microdilution assay; type: functional; procedure, shortened: as §2
Staphylococcus aureus [19] = experiment: Synergistic antibacterial activity against multidrug-resistant Staphylococcus aureus isolate 358 in presence of cefuroxime by broth microdilution assay; type: functional
Staphylococcus aureus [20] = experiment: Synergistic antibacterial activity against multidrug-resistant Staphylococcus aureus isolate 3580 in presence of cefuroxime by broth microdilution assay; type: functional
Staphylococcus aureus [21] = experiment: Synergistic antibacterial activity against multidrug-resistant Staphylococcus aureus isolate 85 in presence of cefuroxime by broth microdilution assay; type: functional
Staphylococcus aureus [22] = experiment: Synergistic antibacterial activity against multidrug-resistant Staphylococcus aureus isolate 417 in presence of meropenem by broth microdilution assay; type: functional
Staphylococcus aureus [23] = experiment: Synergistic antibacterial activity against multidrug-resistant Staphylococcus aureus isolate 2901 in presence of meropenem by broth microdilution assay; type: functional; procedure, shortened: as §3
Staphylococcus aureus [24] = experiment: Synergistic antibacterial activity against multidrug-resistant Staphylococcus aureus isolate 3267 in presence of meropenem by broth microdilution assay; type: functional; procedure, shortened: as §3
Staphylococcus aureus [25] = experiment: Synergistic antibacterial activity against multidrug-resistant Staphylococcus aureus isolate 1749 in presence of meropenem by broth microdilution assay; type: functional; procedure, shortened: as §2
Staphylococcus aureus [26] = experiment: Synergistic antibacterial activity against multidrug-resistant Staphylococcus aureus isolate 2728 in presence of meropenem by broth microdilution assay; type: functional; procedure, shortened: as §3
Staphylococcus aureus [27] = experiment: Synergistic antibacterial activity against multidrug-resistant Staphylococcus aureus isolate 3580 in presence of meropenem by broth microdilution assay; type: functional
Staphylococcus aureus [28] = experiment: Synergistic antibacterial activity against multidrug-resistant Staphylococcus aureus isolate 3411 assessed as fractional Inhibitory concentration index in presence of amoxicillin by broth microdilution assay; type: functional
Staphylococcus aureus [29] = experiment: Synergistic antibacterial activity against multidrug-resistant Staphylococcus aureus isolate 1344 assessed as fractional Inhibitory concentration index in presence of methicillin by broth microdilution assay; type: functional
Procedure, shortened: (§4)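 CLSI broth microdilution run on clinical MRSA isolates with each β-lactam alone, the test agent alone, and the two combined; agents dissolved in DMSO. Growth inhibition was read by eye. FIC index = FIC(compound) + FIC(β-lactam), where each FIC is the MIC in combination divided by the MIC alone. An index ≤0.5 was taken as synergy.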

Staphylococcus aureus [30] = experiment: Synergistic antibacterial activity against multidrug-resistant Staphylococcus aureus isolate 2901 assessed as fractional Inhibitory concentration index in presence of methicillin by broth microdilution assay; type: functional
Staphylococcus aureus [31] = experiment: Synergistic antibacterial activity against multidrug-resistant Staphylococcus aureus isolate 1402 assessed as fractional Inhibitory concentration index in presence of methicillin by broth microdilution assay; type: functional; procedure, shortened: as §4
Staphylococcus aureus [32] = experiment: Synergistic antibacterial activity against multidrug-resistant Staphylococcus aureus isolate 2973 assessed as fractional Inhibitory concentration index in presence of methicillin by broth microdilution assay; type: functional
Staphylococcus aureus [33] = experiment: Synergistic antibacterial activity against multidrug-resistant Staphylococcus aureus isolate 254 assessed as fractional Inhibitory concentration index in presence of cloxacillin by broth microdilution assay; type: functional
Staphylococcus aureus [34] = experiment: Synergistic antibacterial activity against multidrug-resistant Staphylococcus aureus isolate 3411 assessed as fractional Inhibitory concentration index in presence of cloxacillin by broth microdilution assay; type: functional
Staphylococcus aureus [35] = experiment: Synergistic antibacterial activity against multidrug-resistant Staphylococcus aureus isolate 1717 assessed as fractional Inhibitory concentration index in presence of cloxacillin by broth microdilution assay; type: functional; procedure, shortened: as §4
Staphylococcus aureus [36] = experiment: Synergistic antibacterial activity against multidrug-resistant Staphylococcus aureus isolate 1136 assessed as fractional Inhibitory concentration index in presence of cefuroxime by broth microdilution assay; type: functional; procedure, shortened: as §4
Staphylococcus aureus [37] = experiment: Synergistic antibacterial activity against multidrug-resistant Staphylococcus aureus isolate 2895 assessed as fractional Inhibitory concentration index in presence of cefuroxime by broth microdilution assay; type: functional
Staphylococcus aureus [38] = experiment: Synergistic antibacterial activity against multidrug-resistant Staphylococcus aureus isolate 1449 assessed as fractional Inhibitory concentration index in presence of cefuroxime by broth microdilution assay; type: functional; procedure, shortened: as §4
[39] = AUC (0 to infinity) in Sprague-Dawley rat at 1 mg/kg, iv by UPLC-MS/MS analysis; type: ADME, organism-based; set-up: dose 1 mg/kg, time infinity, route intravenous; details: in vivo

## CCCCCCCCCNc1ccc(F)c(C(N)=O)c1F
Staphylococcus aureus [1]
  MIC: 16 µg/mL (≈ 53.6 µM)
Staphylococcus aureus [2]
  MIC: 2 µg/mL (≈ 6.7 µM)
Staphylococcus aureus [3]
  MIC: 512 µg/mL (≈ 1720 µM)
Staphylococcus aureus [4]
  MIC: 8 µg/mL
Staphylococcus aureus [5]
  MIC: 2 µg/mL
Staphylococcus aureus [6]
  MIC: 2 µg/mL
Staphylococcus aureus [7]
  MIC: 4 µg/mL
Staphylococcus aureus [8]
  MIC: 2 µg/mL
Staphylococcus aureus [9]
  MIC: 4 µg/mL
Staphylococcus aureus [10]
  MIC: 2 µg/mL
Staphylococcus aureus [11]
  MIC: 2 µg/mL
Staphylococcus aureus [12]
  MIC: 2 µg/mL
Staphylococcus aureus [13]
  MIC: 2 µg/mL
Staphylococcus aureus [14]
  MIC: 2 µg/mL
Staphylococcus aureus [15]
  MIC: 0.5 µg/mL
Staphylococcus aureus [16]
  MIC: 1 µg/mL
Staphylococcus aureus [17]
  MIC: 2 µg/mL
Staphylococcus aureus [18]
  MIC: 2 µg/mL
Staphylococcus aureus [19]
  MIC: 2 µg/mL
Staphylococcus aureus [20]
  MIC: 2 µg/mL
Staphylococcus aureus [21]
  MIC: 2 µg/mL
Staphylococcus aureus [22]
  MIC: 4 µg/mL
Staphylococcus aureus [23]
  MIC: 4 µg/mL
Staphylococcus aureus [24]
  MIC: 8 µg/mL
Staphylococcus aureus [25]
  MIC: 4 µg/mL
Staphylococcus aureus [26]
  MIC: 4 µg/mL
Staphylococcus aureus [27]
  MIC: 8 µg/mL
Staphylococcus aureus [28]
  fractional inhibitory concentration index (FICI): 2
Staphylococcus aureus [29]
  fractional inhibitory concentration index (FICI): 0.3
Staphylococcus aureus [30]
  fractional inhibitory concentration index (FICI): 0
Staphylococcus aureus [31]
  fractional inhibitory concentration index (FICI): 0.6
Staphylococcus aureus [32]
  fractional inhibitory concentration index (FICI): 0.3
Staphylococcus aureus [33]
  fractional inhibitory concentration index (FICI): 0.2
Staphylococcus aureus [34]
  fractional inhibitory concentration index (FICI): 0.5
Staphylococcus aureus [35]
  fractional inhibitory concentration index (FICI): 2.5
Staphylococcus aureus [36]
  fractional inhibitory concentration index (FICI): 0.1
Staphylococcus aureus [37]
  fractional inhibitory concentration index (FICI): 0.3
Staphylococcus aureus [38]
  fractional inhibitory concentration index (FICI): 1.5
[39]
  AUC(0-inf): 1600 ng·h/mL
